Reference: ChEMBL document CHEMBL4402564, “Synthetic Lethality in Pancreatic Cancer: Discovery of a New RAD51-BRCA2 Small Molecule Disruptor That Inhibits Homologous Recombination and Synergizes with Olaparib” (J Med Chem, 2020)
The source made the active and inactive calls. The rule behind the calls is not given here.

Columns and labels:
BXPC-3 [1] = test: Antiproliferative activity against human BxPC3 cells assessed as increase in cell death at 10 to 15 uM after 72 hrs in presence of olaparib by CellTox Green assay; format: functional, cell-based
Outline: (§1)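 BxPC-3 cells in RPMI 1640 with 10% FBS and 2 mM glutamine. Exposed 72 h to disruptor alone or with 10 μM olaparib, in medium containing 0.6% DMSO. Cell death measured in parallel with viability. Disruptor-only and combination cultures compared statistically.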

[2] = molecular target: T1, DNA repair protein RAD51 homolog 1 (Homo sapiens) (UniProt Q06609); test: Inhibition of RAD51 in human BxPC3 cells assessed as increase in gamma-H2AX labelling at 20 uM after 48 hrs in presence of 10 uM olaparib by immunofluorescence microscopic analysis; format: cell-based
T1 sequence (whole entry): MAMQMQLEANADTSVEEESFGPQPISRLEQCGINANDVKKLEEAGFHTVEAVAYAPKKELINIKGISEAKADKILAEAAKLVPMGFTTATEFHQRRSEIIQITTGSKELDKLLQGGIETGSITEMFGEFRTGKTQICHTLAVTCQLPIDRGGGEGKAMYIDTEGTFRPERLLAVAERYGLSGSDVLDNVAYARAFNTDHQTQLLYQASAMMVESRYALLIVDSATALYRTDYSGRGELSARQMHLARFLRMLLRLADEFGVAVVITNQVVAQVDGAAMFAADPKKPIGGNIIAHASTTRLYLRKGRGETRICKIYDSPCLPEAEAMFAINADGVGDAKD
Outline: (§2)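 Cells exposed 48 h to 20 μM disruptor alone or with 10 μM olaparib, in medium with 0.6% DMSO. Nuclear γ-H2AX foci visualized by immunofluorescence and percentage of labeled nuclei scored. BxPC-3 (functional BRCA2) and Capan-1 (BRCA2-defective) cultures in RPMI 1640 with 10% FBS.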

[3] = molecular target: T1, DNA repair protein RAD51 homolog 1 (Homo sapiens); test: Inhibition of RAD51 in human BxPC3 cells assessed as reduction in cisplatin-induced RAD51 foci formation at 20 uM preincubated for 1 hr in presence of cisplatin and followed by compound wash out and further incubated with fresh medium containing compounds for 4 hrs by DAPI-staining based immunofluorescence analysis; format: cell-based
Outline: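 DNA damage induced in BxPC-3 by 1 h exposure to 50 μM cisplatin, with or without 20 μM disruptor. RAD51 nuclear foci immunostained and percentage of RAD51-labeled nuclei counted.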

BXPC-3 [4] = test: Induction of apoptosis in human BxPC3 cells assessed as increase in fluorescence at 20 uM after 72 hrs in presence of olaparib by DAPI/PI staining based fluorescence microscopic analysis; format: functional, cell-based
Outline: (§3)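 BxPC-3 cells treated 72 h with disruptor alone or with olaparib, then stained with mixed DAPI (cell-permeable, nuclear condensation) and propidium iodide (membrane integrity loss). Nuclear morphology and dye uptake examined by fluorescence microscopy.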

HK-2 = test: Cytotoxicity against human HK2 cells at 20 uM after 72 hrs in presence of 10 uM olaparib by CellTiter-Glo luminescent cell viability assay; format: cell-based; settings: hk-2, 72 h
Outline: (§4)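 HK-2 cells are non-neoplastic immortalized human kidney cells grown in DMEM:F12 with 40 ng/mL dexamethasone. Capan-1 cells are BRCA2-defective and grown in RPMI 1640 with 10% FBS and 2 mM glutamine. Both exposed to disruptor with olaparib in 0.6% DMSO medium for an antiproliferative read-out. Drug interaction assessed by two-way ANOVA and combination index (CI <0.8 synergism, 0.8–1.2 additive).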

[5] = molecular target: T1, DNA repair protein RAD51 homolog 1 (Homo sapiens); test: Inhibition of RAD51 in BRCA2 defective human Capan1 cells assessed as increase in gamma-H2AX labelling at 20 uM after 48 hrs in presence of olaparib by immunofluorescence microscopic analysis; outline: as §2
BXPC-3 [6] = test: Antiproliferative activity against human BxPC3 cells at 15 uM after 72 hrs in presence of olaparib by CellTiter-Glo luminescent cell viability assay; format: functional, cell-based
Outline: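 BxPC-3 cells grown in RPMI 1640 with 10% FBS, penicillin/streptomycin and 2 mM glutamine. Disruptor given alone or with 10 μM olaparib in medium containing 0.6% DMSO, with the same DMSO in controls. Viability read at 72 h, measured alongside cell death.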

BXPC-3 [7] = test: Synergistic antiproliferative activity against human BxPC3 cells at 20 uM after 72 hrs in presence of 10 uM olaparib by CellTiter-Glo luminescent cell viability assay; format: functional, cell-based
Outline: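 BxPC-3 viability data from 72 h exposure to disruptor with 10 μM olaparib (0.6% DMSO medium) used to compute a combination index. CI <0.8 taken as synergism and 0.8–1.2 as additive. CI at each dose tested for difference from 0.8.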

BXPC-3 [8] = test: Induction of DNA damage in human BxPC3 cells assessed as micronuclei formation at 20 uM after 72 hrs by DAPI-staining based fluorescence microscopic analysis; format: functional, cell-based
Outline: (§5)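 BxPC-3 cultures treated 72 h with 20 μM disruptor, alone or with 10 μM olaparib, in 0.6% DMSO medium. Micronuclei outside the main nucleus visualized by DNA staining under the microscope. Percentage of micronucleated cells scored.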

CAPAN-1 = test: Synergistic antiproliferative activity against BRCA2 defective human Capan1 cells at 20 uM after 72 hrs in presence of 10 uM olaparib by CellTiter-Glo luminescent cell viability assay; format: functional, cell-based; outline: as §4
BXPC-3 [9] = test: Induction of DNA damage in human BxPC3 cells assessed as micronuclei formation at 20 uM after 72 hrs in presence of olaparib by DAPI-staining based fluorescence microscopic analysis; format: functional, cell-based; outline: as §5
BXPC-3 [10] = test: Antiproliferative activity against human BxPC3 cells assessed as increase in cell death at 20 uM after 72 hrs in presence of olaparib by CellTox Green assay; format: functional, cell-based; outline: as §1
[11] = molecular target: T1, DNA repair protein RAD51 homolog 1 (Homo sapiens); test: Inhibition of RAD51 in human BxPC3 cells assessed as reduction in homologous recombination incubated for 5 hrs by RT-PCR analysis; format: cell-based
Outline: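 Commercial two-plasmid recombination assay in BxPC-3 cells, with compound applied at different doses for 5 h simultaneously with plasmid transfection. Tested up to 40 μM, limited by solubility. Dose giving 50% HR inhibition estimated by polynomial regression.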

BXPC-3 [12] = test: Induction of apoptosis in human BxPC3 cells assessed as increase in fluorescence at 20 uM after 72 hrs by DAPI/PI staining based fluorescence microscopic analysis; format: functional, cell-based; outline: as §3

- inhibition [2]: Active
- inhibition [3]: Active
- inhibition [5]: inactive
- inhibition [11]: Dose-dependent effect
Structure (SMILES): CCC(=O)N1N=C(c2c(-c3ccccc3)c3cc(Cl)ccc3[nH]c2=O)CC1c1ccc(OC)cc1 (racemic)
- Activity (BXPC-3 [1]): inactive
- Activity (BXPC-3 [4]): Active
- Activity (HK-2): Non-Toxic
- Activity (BXPC-3 [6]): Active
- Activity (BXPC-3 [7]): Active
- Activity (BXPC-3 [8]): Active
- Activity (CAPAN-1): Active
- Activity (BXPC-3 [9]): Active
- Activity (BXPC-3 [10]): Active
- Activity (BXPC-3 [12]): Active
